High-throughput results: PubChem BioAssay, The Scripps Research Institute Molecular Screening Center
An excerpt weighted towards active compounds, which were near 4.6% of everything screened.
CHO parental Ca – counter-screen for OX1R antagonists: effect in parental CHO cells | parental CHO-K1, ATP-induced calcium, Fluo-8 fluorescence | inhibition, % at 5.6 µM | 330,000 compounds, 0.63% hits | AID 463079;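 active = inhibition above that plate's mean sample inhibition plus 3 SD, cut at about 26% in these data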;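 also: 0% = ATP-challenged DMSO wells and 100% = DMSO wells without ATP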
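material = parental CHO cells | also added = ATP as calcium-mobilizing challenge | dosing = single point at 5.6 µM | detection = intracellular calcium via Fluo-8 no-wash fluorescent dye | read-out = % inhibition | benchmarks = low control ATP plus DMSO, high control DMSO only | repeats = one well per compound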
TAAR1 antag – antagonists of human TAAR1; Q96RJ0; CHO RD-HGA16 TAAR1, Fluo-8 calcium fluorescence, antagonist; inhibition, % at 3 µM; 360,000 compounds, 1.5% hits;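 active = inhibition above a per-plate cutoff, the mean inhibition of test compounds on that plate plus 3 SD, cut at about 49% in these data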;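 also: 0% = DMSO plus EC80 beta-PEA response and 100% = DMSO alone without agonist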
Target sequence (Q96RJ0 whole entry, looked up): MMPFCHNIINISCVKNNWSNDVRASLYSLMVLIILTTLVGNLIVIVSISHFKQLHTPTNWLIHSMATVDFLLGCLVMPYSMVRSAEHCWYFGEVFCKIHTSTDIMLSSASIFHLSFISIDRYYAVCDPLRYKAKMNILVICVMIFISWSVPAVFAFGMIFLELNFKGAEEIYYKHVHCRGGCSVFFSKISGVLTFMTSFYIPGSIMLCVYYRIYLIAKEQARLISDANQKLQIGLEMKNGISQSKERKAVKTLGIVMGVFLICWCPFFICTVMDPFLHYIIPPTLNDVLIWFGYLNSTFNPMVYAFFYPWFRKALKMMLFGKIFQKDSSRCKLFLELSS
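Test system: RD-HGA16 CHO cells with stable hTAAR1 and Gα16 / Probe or stimulus: EC80 β-phenethylamine stimulus / Times: seeding 17-24 h prior, 75-min 37 °C, 30-min RT dye loading / Detection: Fluo-8 calcium-sensitive fluorescence / Read-out basis: % inhibition scaled between DMSO and EC80 PEA controls / Repeats: singlicate, one well per test compound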
OX1R antag-1 – blocks the human orexin 1 receptor. O43613. OX1R-expressing cells, FRET antagonist read-out. inhibition, % at 6.6 µM. 330,000 compounds, 1.8% hits. AID 485270; in the data active = inhibition mostly above about 38%, no sharp cut-off; inactive = mostly below about 40%;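 also: 0% = agonist challenge alone and 100% = reference antagonist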
TAAR1 ag – human TAAR1 agonism | 360,000 compounds, 0.99% hits | Q96RJ0 | CHO RD-HGA16 TAAR1, Fluo-8 calcium fluorescence; vehicle wells 0%, saturating PEA agonist 100% | activation, % at 3 µM;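 active = activation above the mean activation of all test compounds in the run plus 3 SD, cut at about 38% in these data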
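Assay system: CHO-derived RD-HGA16 cells with stable Gα16 and human TAAR1; timing: 17-24 h seeding, 75 min 37 °C dye, 30 min RT; read-out: % activation from peak over basal fluorescence ratio, DMSO-to-PEA scaled; measured by: kinetic Fluo-8 calcium fluorescence; benchmarks: low control DMSO, high control PEA (EC100); doses: 3 µM single concentration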
OX1R antag-2 – blocks the human orexin 1 receptor; CHO/OX1R cells, Fluo-8 calcium fluorescence, orexin A; inhibition, % at 5 µM; 330,000 compounds, 0.43% hits;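 active = inhibition above its plate's threshold, mean inhibition of all tested compounds on the plate plus 3 SD, cut at about 37% in these data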;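 also: 0% = orexin A challenge wells and 100% = SB-334867-A antagonist wells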
GPR7 antag – blocks human GPR7 receptor signaling | inhibition, % at 4.4 µM | 290,000 compounds, 1.1% hits | P48145 | GPR7-expressing cells, fluorescence antagonist assay; in the data active = inhibition above about 16%, passing the limit was not always enough;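 also: cells stimulated with the agonist NPW; 0% = agonist with vehicle and 100% = vehicle without agonist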
Target sequence (P48145 whole entry, looked up): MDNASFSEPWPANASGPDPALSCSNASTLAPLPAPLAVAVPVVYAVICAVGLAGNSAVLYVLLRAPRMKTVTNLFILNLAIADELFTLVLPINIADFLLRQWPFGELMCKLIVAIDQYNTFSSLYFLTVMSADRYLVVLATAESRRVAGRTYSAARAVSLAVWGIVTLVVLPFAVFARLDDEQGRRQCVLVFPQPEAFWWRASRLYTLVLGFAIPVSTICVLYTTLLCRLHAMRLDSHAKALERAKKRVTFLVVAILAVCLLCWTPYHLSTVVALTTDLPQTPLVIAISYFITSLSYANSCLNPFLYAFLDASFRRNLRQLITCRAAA
TAAR1 nonsel count – nonselective antagonist in TAAR1 antagonist counter-screen | inhibition, % at 3 µM | counterscreen cell line, calcium fluorescence, antagonist mode | shares compounds with TAAR1 antag | 2,400 compounds, 77% hits | AID 651780; in the data active = inhibition above about 22%;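 also: CHO-Ga16 host cells stimulated with ATP at an EC80 level; 0% = agonist EC80 plus vehicle and 100% = vehicle without agonist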
TAAR1 ant conf – confirmation of human TAAR1 antagonists; shares compounds with TAAR1 antag; inhibition, % at 3 µM; TAAR1-expressing cells, fluorescence antagonist read-out; 2,400 compounds, 40% hits; in the data active = inhibition above about 49%;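 also: CHO-Ga16 host cells challenged with agonist PEA near its EC80; 0% = agonist at EC80 plus vehicle and 100% = vehicle with no agonist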
Ga16 ag counter-1 – nonselective Ga16 agonism, counter-screen | activation, % at 3 µM | shares compounds with TAAR1 antag | 2,400 compounds, 18% hits | Ga16-expressing cells, calcium fluorescence, agonist counterscreen; in the data active = activation above about 12%;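 also: 0% = vehicle wells and 100% = saturating stimulus response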
TAAR1 ag counter – counter-screen for human TAAR1 antagonists: TAAR1 agonists. shares compounds with TAAR1 antag. hTAAR1 cell line, fluorescence activation, agonist mode. activation, % at 3 µM. 2,400 compounds, 2% hits; in the data active = activation above about 37%;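 also: CHO cells stably expressing TAAR1 with calcium dye readout; 0% = DMSO vehicle and 100% = full agonist response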
TAAR1 ag confirm – human TAAR1 agonism, confirmed; shares compounds with TAAR1 ag; CHO RD-HGA16 TAAR1, Fluo-8 calcium fluorescence; scaled: DMSO 0%, maximal phenethylamine 100%; activation, % at 3 µM; 2,400 compounds, 82% hits;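 active = activation above a cutoff set at the run's mean compound activation plus 3 SD, cut at about 39% in these data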
Ga16 ag counter-2 – nonselective agonism, TAAR1 counter-screen; shares compounds with TAAR1 ag; AID 651787; 2,400 compounds, 50% hits; CHO-Ga16 parental, Fluo-8 calcium fluorescence; normalized to maximal ATP response, DMSO zero; activation, % at 3 µM;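 active = activation above the run cutoff, the mean activation over all tested wells plus 3 SD, cut at about 12% in these data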;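 also: 0% = DMSO wells and 100% = maximal ATP response on the peak over basal ratio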
TAAR1 desensitize – human TAAR1 agonist that also desensitizes the receptor. shares compounds with TAAR1 ag. CHO RD-HGA16 hTAAR1, Fluo-8 calcium, beta-PEA response inhibition. inhibition, % at 3 µM. 2,400 compounds, 46% hits;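 active = inhibition above the run cutoff, the mean inhibition of all test compounds plus 3 SD, cut at about 49% in these data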;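 also: beta-PEA stimulus applied at its EC80; loss of beta-PEA calcium signal after compound pretreatment read as receptor desensitization; 0% = DMSO with beta-PEA at EC80 and 100% = DMSO alone without agonist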
Ga16 nonsel ant – nonselective Ga16 antagonism, counter-screen; AID 651952; 2,400 compounds, 39% hits; inhibition, % at 3 µM; shares compounds with TAAR1 ag; CHO-Ga16 ATP-induced calcium, Fluo-8 fluorescence;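 active = inhibition above the plate's mean compound inhibition plus 3 SD, computed per plate, cut at about 22% in these data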;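 also: 0% = EC80 ATP with DMSO and 100% = DMSO wells without ATP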
Active calls of the source: *; . = no result shown.

SMILES	CHO parental Ca	TAAR1 antag	OX1R antag-1	TAAR1 ag	OX1R antag-2	GPR7 antag	TAAR1 ag confirm	Ga16 ag counter-2	TAAR1 desensitize	Ga16 nonsel ant	others
CCc1nc2c(OCc3ccc(OC)cc3)cccn2c1N(C)C(=O)c1ccco1	.	3	.	1	.	.	.	.	.	.
COc1cccc(-c2c(C(=O)N/N=C/c3ccco3)nnn2-c2nonc2N)c1	-9	1	18	78*	-15	-7	97*	52*	32	14
O=C(NC(c1ccc(-c2ccccc2)cc1)c1cnccn1)C1CCN(CCN2C(=O)c3ccccc3C2=O)CC1 (configuration not stated)	.	30	.	5	.	.	.	.	.	.
Cc1ccc(S(=O)(=O)Cc2ccc(C(=O)N3CCN(Cc4ccccc4)CC3)o2)cc1	-13	-7	13	1	-25	0	.	.	.	.
O=S1(=O)C[C@H](N2CCC(Cc3ccccc3)CC2)[C@@H](COCc2ccccc2)N1	.	-13	.	4	.	.	.	.	.	.
CC(=C1C(=O)c2ccccc2C1=O)N1CCc2ccccc2C1	-24	.	20	.	2	-12	.	1	.	1
CCOc1ccc(NS(=O)(=O)c2ccc(C(=O)NCC(c3cccs3)N3CCOCC3)cc2)cc1 (configuration not stated)	1	83*	-6	126*	1	.	106*	68*	78*	51*
Cc1c(Cl)cccc1-c1ccc(/C=N/n2cnnc2)o1	-17	-19	13	47*	-8	2	38*	19*	12	13
Cc1ccc(NN2C(=O)C=C(c3ccccc3)C2=O)cc1	.	43	.	52*	.	0	27	20*	26	44*
Cc1nc2c(c(=O)c3ccccc3n2C)c(=O)n1C1CCCCCC1	-30	-38	9	50*	-13	8	56*	51*	7	1
FC(F)(F)c1nnc(N2CCN(c3ccc(Cl)cc3)CC2)s1	-12	-4	6	1	-5	8	.	.	.	.
CCn1nnnc1SCC(=O)NC1Cc2ccccc2C1	-20	3	14	3	-6	-6	.	.	.	.
COc1ccccc1N1CCN(C(=O)/C=C/c2ccccc2)CC1	-14	105*	13	16	-24	-6	.	.	.	.	TAAR1 nonsel count=6;TAAR1 ant conf=5;Ga16 ag counter-1=1;TAAR1 ag counter=4
Nc1ccccc1SSc1ccccc1N	-1	16	16	46*	7	-2	34	11	3	7
CNC(=O)C(C)c1ncc(C(F)(F)F)cc1Cl (configuration not stated)	-13	98*	17	-3	-26	-7	.	.	.	.	TAAR1 nonsel count=2;TAAR1 ant conf=-5;Ga16 ag counter-1=-1;TAAR1 ag counter=-2
CC1(C(=O)NC2CCCC2)CCC(=O)N1C1CCN(Cc2ccccc2)CC1 (configuration not stated)	.	0	.	0	.	.	.	.	.	.
CC1C(=O)N2CCCc3cc(S(=O)(=O)NCCc4ccccc4)cc1c32 (configuration not stated)	-19	-4	18	52*	-9	-5	67*	7	25	17
O=C(Nc1cccc(-c2nnc(-c3ccco3)o2)c1)C(c1ccccc1)c1ccccc1	-1	64*	41	18	-4	-11	.	.	.	.	TAAR1 nonsel count=29*;TAAR1 ant conf=39;Ga16 ag counter-1=2;TAAR1 ag counter=0
OCCNc1ncnc2c1cnn2Cc1ccccc1	.	7	.	2	.	-9	.	.	.	.
OCCNCc1cc(Br)ccc1OCc1ccc(Cl)cc1Cl	.	-7	.	56*	.	21	79*	49*	51*	41*
O=C(N/N=C/c1ccc(OCc2ccccc2)cc1)c1cc[n+](Cc2ccccc2)cc1	-1	-9	20	5	-1	-11	.	.	.	.
CC(C)[C@@H]1NC(=O)[C@@H]2CSCCS(=O)(=O)N2C1=O	.	-7	.	3	.	.	.	.	.	.
O=C(NCc1ccccc1Cl)c1csc(COCCO)n1	.	-6	.	1	.	.	.	.	.	.
Cc1cc(C)cc(NC(=O)N2CCc3ccccc3C2)c1	.	11	.	58*	.	6	67*	-1	11	3
NC(c1ccccc1)c1csc(NC(=O)NCCc2ccccc2)n1 (configuration not stated)	.	11	.	62*	.	.	28	5	16	15
SMILES	CHO parental Ca	TAAR1 antag	OX1R antag-1	TAAR1 ag	OX1R antag-2	GPR7 antag	TAAR1 ag confirm	Ga16 ag counter-2	TAAR1 desensitize	Ga16 nonsel ant	others
CC(C)[C@H](NC(=O)CC1CCCC1)C(=O)N1CCC[C@H]1C(=O)NCCc1ccccc1Cl	.	57*	.	65*	.	.	85*	-1	86*	2
Cc1ccccc1-c1ccc2c(c1)[C@@H]1C[C@H](N(C)CC3CCCCC3)[C@H]([C@H](C)O)CN1CC2	.	-17	.	4	.	.	.	.	.	.
CCOC(=O)c1ccc(NC(=S)N2CCN(CCNC3=CC(=O)CC(C)(C)C3)CC2)cc1	-24	10	13	3	-20	-16	.	.	.	.
c1ccc(-c2cc(-c3ccccc3)ncn2)cc1	-6	-28	3	7	2	.	.	.	.	.
N#Cc1ccccc1Sc1ccccc1C(=O)Nc1ccc(Br)cc1	17	31	28	3	0	-2	.	.	.	.
CC(=O)Nc1ccc(Nc2ncc([N+](=O)[O-])c(Nc3ccc(NC(C)=O)cc3)n2)cc1	-11	-9	9	-3	-15	-8	.	.	.	.
